Test results taken from ChEMBL document CHEMBL5154772, “Biological Investigation of a Water-Soluble Isoginkgetin-Phosphate Analogue, Targeting the Spliceosome with In Vivo Antitumor Activity” (J Med Chem, 2022).

Assays:
[1] = Metabolic stability in human liver microsomes assessed as intrinsic clearance incubated for 45 mins by HPLC-MS/MS analysis; format: ADME, Microsome; conditions: read-out: CLH
Procedure, shortened: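 Incubation with mouse or human liver microsomes for 45 min, with or without NADPH. Remaining parent compound was quantified over time by HPLC-MS/MS and expressed as % remaining; intrinsic clearance is given in μL/min/mg protein.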

[2] = Toxicity in C57BL/6 mouse assessed as change in spleen weight at 50 mg/kg, ip administered as single dose and measured after 15 days (reference value: 0.1 to 0.2 g); format: organism-based; conditions: in vivo, 360 h, time 15 day
Procedure, shortened: (§1)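 Female C57BL/6 mice given one IP injection of 100 µL, at 50, 100, 250 or 500 mg/kg in sterile PBS, two mice per dose; PBS-injected controls. Behaviour checked right after and at 30 min. Body weight recorded every 2–3 days for 15 days, then liver, spleen and kidneys weighed.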

[3] = Tmax in Beagle dog at 26.76 mg/kg, iv administered as single dose measured up to 24 hrs; format: ADME, organism-based, Canis lupus familiaris; conditions: in vivo
Procedure, shortened: (§2)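 Single intravenous dose. Mice were male C57BL/6J, 12 per route; tail-vein blood was collected under sodium heparin, with 3 mice sampled at each pair of times (0.083/2, 0.25/4, 0.5/8, 1/24 h). Dogs were male beagles (n=3); jugular blood was collected under K2 EDTA predose and at 0.083, 0.25, 0.5, 1, 2, 4, 6, 8 and 24 h. Plasma was prepared from the samples.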

[4] = Toxicity in C57BL/6 mouse assessed as change in liver weight at 500 mg/kg, ip administered as single dose and measured after 15 days (reference value: 1.2 to 1.3 g); format: organism-based; conditions: in vivo, 360 h, time 15 day; procedure, shortened: as §1
[5] = MRT(0 to t) in C57BL/6J mouse at 9.103 mg/kg, ip administered as single dose measured up to 24 hrs; format: ADME, organism-based; conditions: in vivo
Procedure, shortened: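 Single intraperitoneal dose in male C57BL/6J mice (12 per route). Tail-vein blood was collected under sodium heparin for plasma, with 3 mice sampled at each pair of times: 0.083/2, 0.25/4, 0.5/8 and 1/24 h. F denotes bioavailability.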

[6] = Total clearance in C57BL/6J mouse at 0.711 mg/kg, iv administered as single dose measured up to 24 hrs; format: ADME, organism-based; conditions: in vivo; procedure, shortened: as §2
[7] = Total clearance in Beagle dog at 26.76 mg/kg, iv administered as single dose measured up to 24 hrs; format: ADME, organism-based, Canis lupus familiaris; conditions: in vivo; procedure, shortened: as §2
[8] = Cmax in Beagle dog at 26.76 mg/kg, iv administered as single dose measured up to 24 hrs; format: ADME, organism-based, Canis lupus familiaris; set-up: time < 24 hrs, dose 26.76 mg/kg, route iv; conditions: in vivo; procedure, shortened: as §2
[9] = AUC(0 to t) in Beagle dog at 26.76 mg/kg, iv administered as single dose measured up to 24 hrs; format: ADME, organism-based, Canis lupus familiaris; set-up: dose 26.76 mg/kg, time < 24 hrs, route iv; conditions: in vivo; procedure, shortened: as §2
[10] = Antitumour activity against mouse wild type MCA-205 cells implanted in C57BL/6 mouse assessed as tumor size by measuring cell killing at 5 mg/kg, IT administered starting from day 7 post inoculation and thrice a week for 2 weeks; format: functional
Procedure, shortened: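 Female C57BL/6 mice (6 weeks old) given subcutaneous MCA205 WT fibrosarcoma in the right flank. From day 7 after inoculation, 5 mg/kg given intratumorally three times per week for two weeks; untreated controls. Tumour area recorded every 3–4 days until ethical endpoints, then tumour size at killing. Groups compared by one-way ANOVA.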

[11] = molecular target: Prostaglandin G/H synthase 1 (Homo sapiens) (UniProt P23219); test: Inhibition of COX1 (unknown origin) at 10 uM
[12] = Plasma protein binding in mouse assessed as unbound fraction at 2 uM by rapid equilibrium dialysis based LC-MS/MS analysis; format: ADME, cell-free
Procedure, shortened: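 Binding was measured at 2 μM in triplicate by rapid equilibrium dialysis (8K MWCO). Quantification was by UPLC-MS/MS on a phenyl column in positive ESI MRM mode (m/z 727>567), with an ammonium formate pH 5 / 1,5-DMHA mobile phase at 50 °C. Both unbound fraction (fu) and % bound are reported.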

[13] = Half life in Beagle dog at 26.76 mg/kg, iv administered as single dose measured up to 24 hrs; format: ADME, organism-based, Canis lupus familiaris; conditions: in vivo; procedure, shortened: as §2

COc1ccc(-c2cc(=O)c3c(O)cc(OP(=O)([O-])[O-])c(-c4cc(-c5cc(=O)c6c(O)cc(OP(=O)([O-])[O-])cc6o5)ccc4OC)c3o2)cc1.[Na+].[Na+].[Na+].[Na+]
microsomal CLint [1]: 11 µL/min/mg
Activity [2]: 0.1 g
Tmax [3]: 5 min
Activity [4]: 1 g
MRT last at 24 h [5]: 42 min
clearance [6]: 133 mL/min/kg
clearance [7]: 0.69 mL/min/kg
Cmax [8]: 272 µg/mL
AUC(0-t) at 24 h [9]: 655 µg·h/mL
Activity [10]: 50%
inhibition [11]: 52.8%
fraction unbound at 2 µM [12]: 0.02
half-life [13]: 228 min
